Reference: ChEMBL document CHEMBL3271979, “Inhibition of solid tumors by nitrosoureas. 1. Lewis lung carcinoma” (1977)
Activity calls are given as the source filed them. No cut-off for these calls is given here.

Tests used:
Mus musculus [1] = assay: Antitumor activity against mouse advanced Lewis lung carcinoma allografted in ip dosed BDF1 mouse assessed as complete regression of established tumor administered as single dose on day 6 or 7 post-tumor implantation; type: functional, organism-based
Outline: (§1)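 BDF1 mice (C57Blk/6 × DBA/2) implanted sc by trocar with Lewis lung tumor fragments of about 40 mg, taken only from bacteriologically sterile donor tumors. Mice bearing tumors of about 400 mg (day 6-7) were selected. Each received a single ip dose on day 7, at or below the LD10 in normal mice. Groups were of 10 mice. Tumor weight was taken from calipers as w = ab²/2, measured at least twice weekly. Matched non-tumor mice served as toxicity controls.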

[2] = Antitumor activity against mouse advanced Lewis lung carcinoma allografted in ip dosed BDF1 mouse assessed as increase in host lifespan administered as single dose on day 6 or 7 post-tumor implantation; type: functional
Outline: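 Advanced Lewis lung model: about 40 mg fragments implanted sc by trocar into BDF1 mice, and mice with tumors of about 400 mg (day 6-7) selected. Tumor weight from calipers, w = ab²/2. Agent given as one ip dose in distilled water or physiological saline. Nontumor-bearing mice received matching doses as toxicity controls.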

Mus musculus [3] = assay: Antitumor activity against mouse advanced Lewis lung carcinoma allografted in BDF1 mouse assessed as disease cure at 32 mg/kg, ip administered as single dose on 7th day post-tumor implantation measured for 80 days post-drug treatment; type: functional, organism-based; design: dose 32 mg/kg; outline: as §1
Mus musculus [4] = assay: Antitumor activity against mouse advanced Lewis lung carcinoma allografted in BDF1 mouse assessed as complete regression of established tumor at 32 mg/kg, ip administered as single dose on 7th day post-tumor implantation; type: functional, organism-based; design: dose 32 mg/kg
Outline: (§2)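 BDF1 mice (C57Blk/6 × DBA/2) implanted sc by trocar with about 40 mg Lewis lung tumor fragments from bacteriologically sterile donors. Advanced-disease groups held tumors of about 400 mg by day 6-7, sized by caliper (w = ab²/2). Single ip injection on day 7, in water or saline vehicle, at or below the LD10 in normal mice. Tumors measured at least twice weekly.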

[5] = Antitumor activity against mouse advanced Lewis lung carcinoma allografted in BDF1 mouse assessed as increase in host life span at 32 mg/kg, ip administered as single dose on 7th day post-tumor implantation; type: functional; details: route intraperitoneal; outline: as §2
Mus musculus [6] = assay: Antitumor activity against mouse early Lewis lung carcinoma allografted in ip dosed BDF1 mouse assessed as disease cure administered as single dose on 1 or 2 days post-tumor implantation measured for 80 days post-drug treatment; type: functional
Outline: (§3)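 BDF1 mice implanted sc by trocar with ~40 mg Lewis lung fragments from sterile donor tumors. A single ip dose was given on day 1 or 2 after implant, in water or saline vehicle. Cures were scored in animals observed for at least 80 days after treatment. Drug-toxicity controls were matched non-tumor-bearing mice monitored for body weight and deaths.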

L1210 = assay: Antitumor activity against mouse L1210 cells allografted in ip dosed mouse assessed as disease cure administered as single dose; type: functional, organism-based
Mus musculus [7] = assay: Antitumor activity against mouse early Lewis lung carcinoma allografted in ip dosed BDF1 mouse administered as single dose on 1 or 2 days post-tumor implantation measured for 80 days post-drug treatment; type: functional, organism-based; outline: as §3
[8] = Ratio of ED50 for antitumor activity against mouse L1210 cells allografted in ip dosed mouse to LD10 for mouse
[9] = Antitumor activity against mouse advanced Lewis lung carcinoma allografted in BDF1 mouse assessed as increase in host life span at 36 mg/kg, ip administered as single dose on 7th day post-tumor implantation; type: functional; details: route intraperitoneal; outline: as §2
Mus musculus [10] = assay: Antitumor activity against mouse advanced Lewis lung carcinoma allografted in BDF1 mouse assessed as disease cure at 36 mg/kg, ip administered as single dose on 7th day post-tumor implantation measured for 80 days post-drug treatment; type: functional, organism-based; design: dose 36 mg/kg; outline: as §1
Mus musculus [11] = assay: Antitumor activity against mouse advanced Lewis lung carcinoma allografted in ip dosed BDF1 mouse assessed as disease cure administered as single dose on day 6 or 7 post-tumor implantation; type: functional, organism-based; outline: as §1

Structure (SMILES) | inhibition (Mus musculus [1]) | ILS [2] [%] | other results
CC[C@H]1CC[C@H](NC(=O)N(CCF)N=O)CC1 | inactive | <25 | –
O=NN(CCCl)C(=O)NCCF | – | – | Activity (Mus musculus [3]): inactive; inhibition (Mus musculus [4]): inactive; ILS at 32 mg/kg [5]: 44%
CCCCCC(C)NC(=O)N(CCCl)N=O (centres undefined) | inactive | <25 | Activity (Mus musculus [6]): inactive; Activity (L1210): inactive; Activity (Mus musculus [7]): inactive
O=NN(CCCl)C(=O)N[C@H]1CC[C@@H](NC(=O)N(CCCl)N=O)CC1 | inactive | <25 | –
CC(=O)O[C@H]1CC[C@H](NC(=O)N(CCF)N=O)CC1 | inactive | <25 | –
C[C@H]1CCC[C@@H](NC(=O)N(CCCl)N=O)C1 (relative stereo) | inactive | <25 | –
O=NN(CCCl)C(=O)NCCCl [CARMUSTINE] | inactive | <25 | Activity (Mus musculus [3]): inactive; inhibition (Mus musculus [4]): inactive
O=NN(CCF)C(=O)N[C@H]1CC[C@@H](C(=O)O)CC1 | inactive | <25 | –
CC(C)[C@H]1CC[C@H](NC(=O)N(CCF)N=O)CC1 | inactive | <25 | –
C[C@H]1S(=O)(=O)C[C@H](NC(=O)N(CCCl)N=O)CS1(=O)=O | inactive | <25 | Activity (Mus musculus [6]): inactive; Ratio [8]: 0.4; Activity (Mus musculus [7]): inactive
O=NN(CCCl)C(=O)NC1CCCC1 | inactive | <25 | –
C[C@H]1CC[C@@H](NC(=O)N(CCCl)N=O)CC1 | inactive | <25 | –
O=NN(CCF)C(=O)NC1CCSCC1 | inactive | >25 | ILS at 36 mg/kg [9]: 87%; Activity (Mus musculus [10]): inactive; Activity (Mus musculus [11]): inactive
O=NN(CCF)C(=O)N[C@H]1CC[C@H](NC(=O)N(CCCl)N=O)CC1 | inactive | <25 | –
O=NN(CCCl)C(=O)NC1CC2CCC1C2 (centres undefined) | inactive | >25 | Activity (Mus musculus [11]): inactive
O=NN(CCCl)C(=O)NC1C=CCCC1 (centres undefined) | inactive | <25 | –
CO[C@H]1CC[C@@H](NC(=O)N(CCCl)N=O)CC1 | – | – | Activity (Mus musculus [7]): inactive
C[C@H]1S(=O)(=O)C[C@@H](NC(=O)N(CCCl)N=O)CS1(=O)=O | inactive | >25 | Activity (Mus musculus [6]): inactive; Activity (Mus musculus [3]): inactive; inhibition (Mus musculus [4]): inactive; Activity (Mus musculus [11]): inactive; Ratio [8]: 0.6; ILS at 32 mg/kg [5]: 10%; Activity (Mus musculus [7]): inactive
O=NN(CCCl)C(=O)NC1CCS(=O)(=O)C1 (centres undefined) | inactive | <25 | –
O=NN(CCCl)C(=O)N[C@@H]1CCC[C@H](C(=O)O)C1 (relative stereo) | inactive | <25 | –
